The subject of one experiment is MKN45 cells. Put plainly: MTT cell proliferation assay, MKN45. Format: cell-based. As to conditions: Homo sapiens, MKN-45, 72 h, read-out: IC50 on MKN45 cells. The essentials: (§1)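 Cells seeded overnight in 96-well plates, then exposed to a range of test compound concentrations for 72 h. MTT added for 2 h, medium removed, formazan dissolved in DMSO, and OD570 read. Viability normalized to untreated cells from the same experiment. IC50 calculated from concentration–response data. MTT run in triplicate; means ± SEM of three experiments.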
A general note: Tetrazolium dyes change colour on reduction, which living cells bring about.

The next experiment concerns AGS cells. In words: MTT cell proliferation assay, AGS. As to conditions: Homo sapiens, 72 h, read-out: IC50 on AGS cells. The experiment is classed as cell-based. In a few lines:
as §1

As a reminder, the IC50 is the concentration at which inhibition is half-maximal. Consider `COc1ccc(CCCOC(Cn2ccnc2)c2ccc(OC)cc2)cc1` (centres unmarked) [SKF96365], for which the 50% inhibitory concentration (IC50) in the experiment on MKN45 cells was 13.7 ± 0.8 µM; with AGS cells, 27.8 ± 1.1 µM.
